Measured values pooled from the literature.
Lines come from different studies, so protocols differ.
Target: Serine/threonine-protein kinase SIK2 (SIK2, Homo sapiens, UniProt Q9H0K1)

The remaining binding of O=C(NCc1ncc(C(F)(F)F)cc1Cl)c1ccc2c(c1)C1(CCS(=O)(=O)CC1)[C@H](C1CC1)N2S(=O)(=O)c1ccc(F)cc1 is reported as 96% (cell-free assay; competition with immobilised ligand; 1 µM).
The inhibition of Cn1cc(-c2cccc(N3CCc4c(sc5c4CC(C)(C)C5)C3=O)c2CO)cc(Nc2ccncn2)c1=O is reported as 4% (enzyme activity; inhibitor; 1 µM).
Cn1cncc1[C@](O)(COc1ccc(C#N)cc1-c1ccc(OC(F)(F)F)cc1)c1ccc(C#N)cc1 gave a remaining binding of 95% (cell-free assay; competition with immobilised ligand; 1 µM).
For O=c1[nH]c2ccccc2n1C1CCN(Cc2ccc(-c3[nH]c4cc5ncnc5cc4nc3-c3ccccc3)cc2)CC1, the remaining signal was 114% (cell-free assay; 0.5 µM).
Cn1cc(-c2cc(F)cc(N3CCn4c(cc5c4CCCC5)C3=O)c2CO)cc(Nc2ccc(N3CCN(C4COC4)CC3)cn2)c1=O gave an inhibition of 13% (enzyme activity; inhibitor; 0.1 µM).
With Cc1nn(C)cc1-c1nc2c(N3CCN(Cc4ccc(Cl)cc4)CC3)c(Cl)cnc2[nH]1 the remaining binding was 36% (binding; competition with immobilised ligand; 1 µM).
For COc1ncccc1-c1cnn2ccc(N3CCN(C(=O)OC(C)C)CC3)nc12, the remaining binding was 50% (binding; competition with immobilised ligand; 1 µM).
CC(C)(C)c1cc(C=C(C#N)C#N)cc(Br)c1O has a remaining activity of 115% (enzyme activity; inhibitor; 0.5 µM).
